HSF-1 act: increases HSF-1 driven luciferase reporter signal | NIH3T3-HGL HSF-1 luciferase reporter, MG132, 8 h; 100% = twice DMSO control signal | activation, % at 9 µM | actives 1.7% (n = 300,000);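 active = mean replicate activation of at least 50% with a set share of replicates each reaching 50%; inconclusive = only one of those two conditions met; inactive = mean below 50% and too few replicates reaching it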
SR-BI DiI inh: blocks mouse SR-BI lipid uptake from DiI-HDL; Q61009; ldlA[mSR-BI] CHO cells, DiI-HDL uptake fluorescence, 3 h; inhibition, % at 12.5 µM; actives 0.96% (n = 320,000);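 active = mean replicate inhibition of at least 70% and a set share of replicates each scoring 70 or more; inconclusive = meets just one of the two criteria; inactive = fails both criteria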
Target sequence (Q61009 whole entry, looked up): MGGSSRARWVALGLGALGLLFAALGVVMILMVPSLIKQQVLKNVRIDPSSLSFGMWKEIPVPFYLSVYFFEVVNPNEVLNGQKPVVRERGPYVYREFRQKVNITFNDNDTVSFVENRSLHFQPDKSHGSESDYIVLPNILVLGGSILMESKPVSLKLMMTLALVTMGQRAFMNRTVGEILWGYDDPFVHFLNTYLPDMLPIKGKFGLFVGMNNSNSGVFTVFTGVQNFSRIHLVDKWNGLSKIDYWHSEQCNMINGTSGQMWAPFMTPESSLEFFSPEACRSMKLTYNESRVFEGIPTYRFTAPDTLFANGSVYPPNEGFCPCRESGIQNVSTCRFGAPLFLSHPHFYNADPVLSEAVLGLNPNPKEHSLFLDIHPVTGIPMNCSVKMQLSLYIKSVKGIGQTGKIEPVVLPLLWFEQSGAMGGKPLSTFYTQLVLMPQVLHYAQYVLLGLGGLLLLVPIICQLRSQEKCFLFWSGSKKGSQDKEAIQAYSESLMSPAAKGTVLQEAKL
MITF TRPM1 HTS: MITF TRPM1 promoter activation in melanoma cells | activation, % at 12.5 µM | actives 0.75% (n = 300,000) | SK-MEL-5 TRPM1-promoter luciferase, 24 h; % of positive control, neutral wells = 0;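 active = mean activation of at least 80% with every replicate also reaching 80%; inconclusive = mean reaches 80% but some replicate falls short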
Wnt bcat act: activates Wnt/beta-catenin signaling in a reporter cell assay | activator, plate reader | activation, % at 9.35 µM | actives 1.2% (n = 300,000); in the data active = activation above about 30%, passing the limit was not always enough; inconclusive = no clear call, values can overlap the other calls
SR-BI DiI-HDL act: SR-BI HDL lipid transfer activation; CHO ldlA[mSR-BI] cells, DiI-HDL uptake fluorescence, 3 h; 100 = double the neutral-control signal; activation, % at 12.5 µM; actives 0.096% (n = 320,000);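 active = mean replicate activation of at least 60% and every replicate at or above 60%; inconclusive = mean or all-replicate condition met, but not both; inactive = mean below 60% and not all replicates reaching 60%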
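system = CHO ldlA[mSR-BI] cells, LDL receptor-null, SR-BI overexpressing | medium = Ham's F12 with 0.5% BSA, HEPES 25 mM, pH 7.4 | probe or stimulus = DiI-HDL 10 µg/mL | compound dosing = single-point compound dose | incubation = compound exposure 3 h, 37 °C | technique = DiI fluorescence, bottom read | read-out = cell-associated DiI fluorescence as measure of HDL uptake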
Large screens that a line does not name were inactive. Shown are actives, neighbours in structure and some others; about 3.6% of the full set was active somewhere.

CC1(C(=O)NS(=O)(=O)c2ccc(F)cc2F)CCN1C(=O)c1ccccc1CCc1ccccc1 (configuration not stated)	none (no result: HSF-1 act, SR-BI DiI inh, MITF TRPM1 HTS, SR-BI DiI-HDL act)
O=C1c2ccccc2C(=O)N1Cc1ccco1	none (no result: Wnt bcat act)
Cc1ccc2[nH]cc(CCNC(=O)CN3C(=O)c4ccccc4C3=O)c2c1	HSF-1 act 73.3
CC(=O)OC[C@]12CC[C@H]3[C@@](C)(CC[C@H]4C(C)(C)CCC[C@]34C)[C@@H]1CC(C1=CC(=O)OC1O)O2 (some centres not stated)	none (no result: HSF-1 act, SR-BI DiI inh, MITF TRPM1 HTS, SR-BI DiI-HDL act)
CC(=O)Nc1ccc(N/C=C/C(=O)c2ccccc2)cc1	none (no result: MITF TRPM1 HTS)
Cc1ccc2nc3n(c(=O)c2c1)-c1ccccc1C(=O)NC3Cc1ccccc1 (configuration not stated)	none (no result: HSF-1 act, SR-BI DiI inh, MITF TRPM1 HTS, SR-BI DiI-HDL act)
COc1ccccc1Nc1nc(-c2sc(NC(=O)CC(C)C)nc2C)cs1	none
COC(=O)[C@]12CCCCC=C1N(Cc1ccco1)C(=O)[C@H](CC(=O)NCc1ccc(C)o1)C2	none (no result: HSF-1 act, SR-BI DiI inh, MITF TRPM1 HTS, SR-BI DiI-HDL act)
O=C(COC(=O)c1cc(S(=O)(=O)N2CCCCC2)ccc1Cl)NC1CCCCC1	none (no result: HSF-1 act, SR-BI DiI inh, MITF TRPM1 HTS, SR-BI DiI-HDL act)
CC(C)(C)c1ccc(/C=N/NC(=S)NCc2ccccc2)cc1	none
O=C(NC1CCCC1)C1CCN(C(=O)c2ccc(Cl)cc2)CC1	HSF-1 act 54.0
COc1cc(OC)cc(-c2noc(-c3csc([C@H]4C[C@H](O)[C@@H](CO)O4)n3)n2)c1	Wnt bcat act 38.9 (no result: HSF-1 act, SR-BI DiI inh, MITF TRPM1 HTS, SR-BI DiI-HDL act)
Cc1cccc(C(=O)Nc2ccc(C(=O)N/N=C/c3ccc4c(c3)OCO4)cc2)c1	SR-BI DiI inh 85
O=c1c2ccccc2nc(SCc2nnc(-c3ccccc3Br)o2)n1Cc1ccco1	HSF-1 act 97
Cc1cccnc1NC(=S)NC(=O)c1cccs1	Wnt bcat act 34
O=C(CCNC(=O)c1ccc(Cl)cc1)NC1CCCCCC1	Wnt bcat act 37.8 (no result: HSF-1 act)
Nc1nc2c(ccc3ccccc32)s1	none (no result: MITF TRPM1 HTS)
Cc1cn(C2CCCCO2)c(=O)[nH]c1=O (configuration not stated)	none (no result: HSF-1 act)
CCCC(=O)c1cc2ccccc2oc1=O	none (no result: Wnt bcat act)
N#C/C(=C/c1cc(Br)cs1)C(=O)NCC1CCCO1 (configuration not stated)	none (no result: Wnt bcat act)
COc1ccc(Nc2c([N+](=O)[O-])ccc3c2=NC2(CCCCC2)N=3)cc1	SR-BI DiI inh 86
CN(C(=O)COC(=O)c1cc(S(=O)(=O)N2CCCCC2)ccc1Cl)c1ccccc1	SR-BI DiI inh 72 (no result: HSF-1 act)
Brc1csc(/C=N/Nc2nc3ccccc3s2)c1	MITF TRPM1 HTS 84.1 (no result: Wnt bcat act)
CN(C(=O)C(C)(C)C)c1ccc(OCC(=O)N2CCc3ccccc3C2)cc1	SR-BI DiI inh 95
CCOCCCNC(=S)Nc1ccc2nc(N3CCOCC3)cc(C)c2c1	HSF-1 act 125.4 (no result: MITF TRPM1 HTS)
C[C@@H]1CN([C@@H](C)CO)C(=O)CCCn2nncc2CO[C@@H]1CN(C)C(=O)Nc1ccnc(N2CCOCC2)c1	none (no result: HSF-1 act, SR-BI DiI inh, MITF TRPM1 HTS, SR-BI DiI-HDL act)
Cn1c(CSc2ncn[nH]2)nc2ccccc21	SR-BI DiI-HDL act 68 (no result: Wnt bcat act)
CN(C)c1nc(NCc2ccccc2)nc(SCC(=O)Nc2ccccc2)n1	none
COc1ccc(/C=N/N=C/c2ccc(OC)c(OC)c2)cc1OC	none (no result: MITF TRPM1 HTS, Wnt bcat act)
O=C(/C=C/c1ccccc1[N+](=O)[O-])c1ccccc1Br	HSF-1 act 65
N#Cc1cc(Cl)c(NCC2CCCO2)cc1C#N (configuration not stated)	HSF-1 act 88.6 (no result: MITF TRPM1 HTS)
O=S1(=O)c2ccc(Br)cc2OC2CCCN1C2 (configuration not stated)	none (no result: HSF-1 act, SR-BI DiI inh, MITF TRPM1 HTS, SR-BI DiI-HDL act)
COc1cc(C(=O)COC(=O)c2cc([N+](=O)[O-])ccc2N2CCOCC2)ccc1OC(F)F	SR-BI DiI inh 84.5
Cc1cc(Br)ccc1NC(=O)CN(C)C(=O)c1cccc(S(=O)(=O)N2CCN(C)CC2)c1	none (no result: HSF-1 act)
O=C(CSc1ccccc1F)Nc1ccc2c(c1)OCO2	MITF TRPM1 HTS 98.7 (no result: HSF-1 act)
COc1ccc(/C=C/C(=O)OCC(=O)NC2CCCCCC2)cc1	none (no result: HSF-1 act, SR-BI DiI inh, MITF TRPM1 HTS, SR-BI DiI-HDL act)
Oc1ccc(/C=N/Nc2cccc3cccnc23)c(O)c1	HSF-1 act 84.9 (no result: Wnt bcat act)
COc1cc(OC)c(NC(=O)CCCn2c(=O)oc3ccccc32)cc1Cl	none (no result: Wnt bcat act)
Cc1ccnc(NC(=O)c2cccs2)c1	none (no result: Wnt bcat act)

Screens as filed in PubChem.
